From ChEMBL document CHEMBL1126944, “Benzoquinazoline inhibitors of thymidylate synthase: enzyme inhibitory activity and cytotoxicity of some sulfonamidobenzoylglutamate and related derivatives” (J Med Chem, 1993) come the findings set out here.

Data set [1] addresses T1, Thymidylate synthase (Homo sapiens, UniProt P04818). The data set is described as follows: Inhibitory activity against thymidylate synthase (TS). Conditions: read-out: I50.
The subject of data set [2] is MCF7. The data set is described as follows: Cell culture cytotoxicity of MCF-7 breast adenocarcinoma cells. It counts as functional, Homo sapiens. The gist of the method:
(§1)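 MCF-7 cells kept in folic acid-free RPMI 1640 with 10 nM (6R,S)-5-formyltetrahydrofolic acid as sole folate plus 10% charcoal-dialyzed FBS. MTT dye-reduction assay after continuous drug exposure for 96 h. Value is the concentration giving 50% reduction in growth rate.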

A short description of data set [3]: Velocity compared to a control 50 uM aminopterin run on each test. The format is ADME. The gist of the method: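 Substrate activity toward partially purified hog liver folylpolyglutamate synthetase. Velocity expressed as percent of a 50 µM aminopterin control included in every run.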
In data set [4] the target is T1, Thymidylate synthase. As to the kind of experiment: Inhibition of purified human thymidylate synthase (TS) isolated from an Escherichia coli harboring a plasmid with thy A gene cloned from SV40 transformed human fibroblast cells. The format is cell-free. Summed up:
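Purified recombinant human TS, expressed in E. coli from a thyA gene cloned from SV40-transformed human fibroblasts. Inhibition was measured by a modified tritium-release assay. Ki was estimated by treating compounds as tight-binding noncompetitive inhibitors.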

Data set [5] relates to MCF7. As to the kind of experiment: Cell culture cytotoxicity (CCCT) of MCF-7 breast adenocarcinoma cells. It counts as functional, Homo sapiens. Summed up:
as §1

Data set [6] deals with SW480. The data set is described as follows: Cell culture cytotoxicity of SW480 colon adenocarcinoma cells. The format is functional, Homo sapiens. The gist of the method:
(§2)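 SW480 or MOLT-4 cells grown in folic acid-free RPMI 1640 supplemented with 10 nM (6R,S)-5-formyltetrahydrofolic acid and 10% charcoal-dialyzed FBS. Continuous 72 h drug exposure, growth read by MTT tetrazolium dye reduction. Reported as the concentration halving growth rate.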

The test system of data set [7] is MOLT-4. The data set is described as follows: Cell culture cytotoxicity of MOLT-4 T-cell leukemia cells. The format is functional, Homo sapiens. The gist of the method:
as §2

Data set [8] deals with SW480. The data set is described as follows: Cell culture cytotoxicity of SW480 colon adenocarcinoma cells. The format is functional, Homo sapiens. The gist of the method: as §2
Data set [9] deals with MOLT-4. The data set is described as follows: Inhibition constant against the transport of [3H]- methotrexate (MTX) by MOLT-4 T-cell. It counts as functional, Homo sapiens. Summed up:
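Uptake of [3H]methotrexate, a substrate of the reduced folate carrier, into MOLT-4 T-cell leukemia cells measured with and without compound. Inhibition constant derived against this transport.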

For data set [10], the target named is T1, Thymidylate synthase. The data set is described as follows: Inhibition of purified human thymidylate synthase isolated from an Escherichia coli harboring thy A gene cloned from SV40 transformed human fibroblast cells. The format is cell-free.
A short description of data set [11]: Ratio of relative velocity to that of the Michaelis constant.
For data set [12], the species on record is Sus scrofa. As to conditions: Liver.
Data set [13] addresses MOLT-4.

pIC50, pKi: −log10 of the molar value.

T1 sequence (P04818 whole entry): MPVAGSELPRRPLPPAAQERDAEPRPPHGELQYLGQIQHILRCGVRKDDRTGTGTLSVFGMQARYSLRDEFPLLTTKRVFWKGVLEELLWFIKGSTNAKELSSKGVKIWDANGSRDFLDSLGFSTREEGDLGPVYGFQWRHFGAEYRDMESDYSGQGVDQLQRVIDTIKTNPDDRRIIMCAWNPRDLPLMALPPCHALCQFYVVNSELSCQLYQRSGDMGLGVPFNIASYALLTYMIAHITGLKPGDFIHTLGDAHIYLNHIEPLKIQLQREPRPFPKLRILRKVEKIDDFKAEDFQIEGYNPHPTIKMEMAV

On to `C#CCN(Cc1ccc2nc(C)[nH]c(=O)c2c1)c1ccc(C(=O)N[C@@H](CCC(=O)O)C(=O)O)cc1`, for which, in data set [1], the pIC50 is […].
The compound `Nc1nc(O)c2c(n1)CCc1cc(S(=O)(=O)Nc3ccc(C(=O)N[C@@H](CCC(=O)O)C(=O)O)cc3)ccc1-2` had a CCCT in data set [2] of 25 µM. The Vm rel in data set [3] stood at 102%.
In the case of `Nc1nc(O)c2c(ccc3ccc(Br)cc32)n1`, the pKi (commonly the negative decadic logarithm of the Ki, by convention in mol/L) in data set [4] is 7.70. This compound also gave a CCCT in data set [5] of 10 µM.
On to `Nc1nc(O)c2c(n1)CCc1ccc(S(=O)(=O)Nc3ccc(C(=O)N[C@@H](CCC(=O)O)C(=O)O)cc3)cc1-2`, for which the figures for the CCCT in data set [6], in data set [2] and in [7] were 7.9 µM, 0.65 µM and 2.4 µM, respectively. Besides, in [3], the Vm rel is 115%.
As to `C#CCN(c1ccc(C(=O)N[C@@H](CCC(=O)O)C(=O)O)cc1)S(=O)(=O)c1ccc2c(c1)CCc1nc(N)nc(O)c1-2`, the CCCT in data set [6], in [2] and in data set [7] was greater than 50 µM in each case.
On to `Cc1nc(O)c2c(n1)CCc1ccc(S(=O)(=O)N(C)c3ccc(C(=O)N[C@@H](CCC(=O)O)C(=O)O)cc3)cc1-2`, for which the CCCT in data set [6] and in data set [2] was greater than 50 µM each time.
Turning to `Cc1nc(O)c2c(ccc3c(S(=O)(=O)Nc4ccc(C(=O)N[C@@H](CCC(=O)O)C(=O)O)cc4)cccc32)n1`, the CCCT in data set [6] was greater than 100 µM; in data set [2] it was 50 µM. Moreover, the Vel rem in data set [3] was 55.2%.
`Cc1nc(O)c2c(ccc3ccccc32)n1` had a CCCT in data set [2] greater than 100 µM.
For the compound `Nc1nc(O)c2c(ccc3cc(S(=O)(=O)Nc4ccc(C(=O)N[C@@H](CCC(=O)O)C(=O)O)cc4)c(Br)cc32)n1`, in data set [4], the pKi is 4.79. In addition, the CCCT in [2] and in data set [8] was greater than 50 µM in each case. In addition, the Inhibition (commonly how much of the control response was suppressed) in data set [9] was determined as 45%.
For the compound `Cc1nc2ccc3ccc(S(=O)(=O)Nc4ccc(C(=O)N[C@@H](CCC(=O)O)C(=O)O)cc4)cc3c2c(=O)[nH]1`, in data set [3], the Vm rel is reported as 185%. In data set [10], the pKi is 8.26. For the same compound, the V/K in [11] was 59.6.
In turn, `Nc1nc(O)c2c(n1)CCc1ccccc1-2` showed a CCCT in data set [2] greater than 100 µM.
For `Cc1nc(O)c2c(n1)CCc1ccc(S(=O)(=O)Nc3ccc(C(=O)N[C@@H](CCC(=O)O)C(=O)O)cc3)cc1-2`, the CCCT in data set [6] worked out at 4.1 µM; in data set [2] it was 0.65 µM; in data set [7] it was 0.2 µM. Also, the Vm rel in data set [3] is 109%.
In [4], `Nc1nc(O)c2c(ccc3ccc(NS(=O)(=O)c4ccc(C(=O)N[C@@H](CCC(=O)O)C(=O)O)cc4)cc32)n1` showed a negative logarithm of the Ki (pKi) of 7.00. This compound also had a CCCT in data set [8] greater than 100 µM. Also, the Inhibition in data set [9] is listed as 42%.
Turning to `Nc1nc(O)c2c(n1)CCc1cc(Br)c(S(=O)(=O)Nc3ccc(C(=O)N[C@@H](CCC(=O)O)C(=O)O)cc3)cc1-2`, the CCCT in data set [6] and in data set [2] was greater than 100 µM throughout. Further, the Vm rel in data set [3] stood at 28.9%.
Turning to `Cc1nc(O)c2c(ccc3ccc(S(=O)(=O)Nc4ccc(C(=O)N[C@@H](CCC(=O)O)C(=O)O)cc4)cc32)n1`, the Michaelis-Menten constant (Km) (commonly the substrate concentration at which the rate is half of its maximum) in [12] was determined as 3.11 µM. The CCCT was found to be 2.4 µM in data set [6], 0.07 µM in [2] and 0.12 µM in [7]. For the same compound, the negative-log Ki (pKi) in [13] is 5.31.
With `Cc1nc(O)c2c(n1)CCc1ccccc1-2`, in [2], the CCCT is greater than 100 µM.
